Reference: ChEMBL document CHEMBL1143721, “Bioactive polyketides from Peperomia duclouxii” (J Nat Prod, 2007)
Values after ≈ are worked out from the molar mass of the structure shown.

Experiments:
WI-38 = experiment: Growth inhibition of WI38 cells; format: functional, cell-based; conditions: Homo sapiens
WI-38 VA13 = experiment: Growth inhibition of VA13 cells; format: functional, cell-based; conditions: Homo sapiens
Method in brief: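 VA-13 malignant lung tumor cells kept in RITC 80-7 medium with 10% FBS and 80 µg/mL kanamycin. Growth inhibition measured, IC50 taken as the concentration giving 50% growth inhibition, reported in µg/mL.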

HepG2 = experiment: Growth inhibition of HepG2 cells; format: functional, cell-based; conditions: Homo sapiens
Method in brief: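 HepG2 cells kept in D-MEM with 10% FBS and 80 µg/mL kanamycin. Growth inhibition measured, IC50 taken as the concentration giving 50% growth inhibition, reported in µg/mL.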

A549 [1] = experiment: Inhibition of IL-1-alpha-stimulated ICAM1 expression in human A549 cells; format: functional, cell-based
Method in brief: (§1)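 A549 human lung carcinoma cells grown in RPMI 1640 with heat-inactivated 10% FBS, penicillin G and streptomycin. ICAM-1 induced with recombinant IL-1α or TNF-α. Cell-surface ICAM-1 detected with mouse anti-human ICAM-1 antibody C167 and peroxidase-conjugated goat anti-mouse IgG. Viability checked in parallel by MTT assay.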

A549 [2] = experiment: Inhibition of TNF-alpha-stimulated ICAM1 expression in human A549 cells; format: functional, cell-based; method in brief: as §1
MDR [3] = experiment: Effect on calcein accumulation in MDR 2780AD cells at 0.25 ug/mL relative to control; format: functional, Homo sapiens
Method in brief: (§2)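 Multidrug-resistant human ovarian cancer 2780AD (AD10) cells grown in RPMI-1640 with 10% FBS and 80 µg/mL kanamycin. Cells are exposed to test agent at 0.25, 2.5 and 25 µg/mL. Calcein formed from calcein AM by endogenous esterase is read as fluorescence per well, mean of triplicates. Results are given as % of untreated control, or relative to verapamil at the same concentration.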

MDR [4] = experiment: Effect on calcein accumulation in MDR 2780AD cells at 2.5 ug/mL relative to control; format: functional, Homo sapiens; method in brief: as §2
MDR [5] = experiment: Effect on calcein accumulation in MDR 2780AD cells at 25 ug/mL relative to control; format: functional, Homo sapiens; method in brief: as §2
MDR [6] = experiment: Effect on calcein accumulation in MDR 2780AD cells at 0.25 ug/mL relative to verapamil; format: functional, Homo sapiens; method in brief: as §2
MDR [7] = experiment: Effect on calcein accumulation in MDR 2780AD cells at 2.5 ug/mL relative to verapamil; format: functional, Homo sapiens; method in brief: as §2
MDR [8] = experiment: Effect on calcein accumulation in MDR 2780AD cells at 25 ug/mL relative to verapamil; format: functional, Homo sapiens; method in brief: as §2

| SMILES | IC50 (WI-38) | IC50 (WI-38 VA13) | IC50 (HepG2) | IC50 (A549 [1]) | IC50 (A549 [2]) | also measured |
| --- | --- | --- | --- | --- | --- | --- |
| O=C(CCCCCCCCCCCCCCc1ccc2c(c1)OCO2)C1=C(O)CCC(O)C1=O (stereo not given) [SURINONE A] | 8.6 µg/mL (≈ 18.2 µM) | 4.4 µg/mL (≈ 9.31 µM) | 7.4 µg/mL (≈ 15.7 µM) | 51.4 µg/mL (≈ 109 µM) | 33.5 µg/mL (≈ 70.9 µM) | – |
| COc1cc(/C=C/C(=O)NCCc2ccc(O)c(O)c2)ccc1O [N-TRANS-FERULOYLDOPAMINE] | > 20 µg/mL | > 20 µg/mL | > 20 µg/mL | – | – | – |
| C=C(C)[C@@H]1CCC(=C)[C@H](O)CCC(=C)[C@@H](O)C1 [SINUGIBBERODIOL] | – | – | – | – | – | Activity (MDR [3]): 113%; Activity (MDR [4]): 137%; Activity (MDR [5]): 160%; Activity (MDR [6]): 100%; Activity (MDR [7]): 120%; Activity (MDR [8]): 116% |
| O=C(CCCCCCCCCCCCc1ccc2c(c1)OCO2)C1=C(O)CCC(O)C1=O (stereo not given) | – | – | – | 43.3 µg/mL (≈ 97.4 µM) | 27.2 µg/mL (≈ 61.2 µM) | – |
| O=C(CCCCCCCCCCCCc1ccccc1)C1=C(O)CCC(O)C1=O (stereo not given) [OLEIFERINONE] | 9.6 µg/mL (≈ 24 µM) | 5.8 µg/mL (≈ 14.5 µM) | 9.2 µg/mL (≈ 23 µM) | 36.8 µg/mL (≈ 91.9 µM) | 22.9 µg/mL (≈ 57.2 µM) | – |
| COc1cc(/C=C/C(=O)NCCc2ccc(O)cc2)cc(OC)c1O [TRANS-N-SINAPOYLTYRAMINE] | > 20 µg/mL | > 20 µg/mL | > 20 µg/mL | – | – | – |
| COc1cccc2c1C(=O)c1c(O)c3c(c(O)c1C2=O)C[C@@](O)(C(=O)CO)C[C@@H]3O[C@H]1C[C@H](N)[C@H](O)[C@H](C)O1 [DOXORUBICIN] | – | 0.39 µg/mL (≈ 0.718 µM) | 0.41 µg/mL (≈ 0.754 µM) | – | – | – |
| CC(=O)O[C@H]1C(=O)[C@@]2(C)[C@H]([C@H](OC(=O)c3ccccc3)[C@]3(O)C[C@H](OC(=O)[C@H](O)[C@@H](NC(=O)c4ccccc4)c4ccccc4)C(C)=C1C3(C)C)[C@]1(OC(C)=O)CO[C@@H]1C[C@@H]2O [PACLITAXEL] | 0.05 µg/mL (≈ 0.0586 µM) | – | 0.69 µg/mL (≈ 0.808 µM) | – | – | – |
| CC1(C)C[C@H](O)C[C@@]2(C)OC(=O)C=C12 [LOLIOLIDE] | > 20 µg/mL | > 20 µg/mL | > 20 µg/mL | – | – | – |
| O=C1CCCC2=C1[C@H](O)C[C@H](CCCCCCCCCCCCc1ccc3c(c1)OCO3)O2 | > 20 µg/mL | > 20 µg/mL | 18.2 µg/mL (≈ 39.9 µM) | 65.2 µg/mL (≈ 143 µM) | 48.8 µg/mL (≈ 107 µM) | – |
| COc1cc(/C=C/C(=O)NCCc2ccc(O)c(OC)c2)ccc1O | > 20 µg/mL | > 20 µg/mL | > 20 µg/mL | – | – | – |
| CC(C)CNC(=O)/C=C/CCCCc1ccc2c(c1)OCO2 [PIPERCALLOSIDINE] | > 20 µg/mL | > 20 µg/mL | > 20 µg/mL | – | – | – |
| COc1ccc(CCN(C)CCCC(C#N)(c2ccc(OC)c(OC)c2)C(C)C)cc1OC (stereo not given) | – | – | – | – | – | Activity (MDR [3]): 114%; Activity (MDR [4]): 114%; Activity (MDR [5]): 138% |
